In BindingDB's records for doi:10.1021/jm015578d (Sapienza University of Rome, 2002) one finds Ki data, which are given here for one compound.

The experiment concerns the target T1, Amine oxidase [flavin-containing] A (Bos taurus, UniProt P21398).
T1 sequence (P21398 whole entry): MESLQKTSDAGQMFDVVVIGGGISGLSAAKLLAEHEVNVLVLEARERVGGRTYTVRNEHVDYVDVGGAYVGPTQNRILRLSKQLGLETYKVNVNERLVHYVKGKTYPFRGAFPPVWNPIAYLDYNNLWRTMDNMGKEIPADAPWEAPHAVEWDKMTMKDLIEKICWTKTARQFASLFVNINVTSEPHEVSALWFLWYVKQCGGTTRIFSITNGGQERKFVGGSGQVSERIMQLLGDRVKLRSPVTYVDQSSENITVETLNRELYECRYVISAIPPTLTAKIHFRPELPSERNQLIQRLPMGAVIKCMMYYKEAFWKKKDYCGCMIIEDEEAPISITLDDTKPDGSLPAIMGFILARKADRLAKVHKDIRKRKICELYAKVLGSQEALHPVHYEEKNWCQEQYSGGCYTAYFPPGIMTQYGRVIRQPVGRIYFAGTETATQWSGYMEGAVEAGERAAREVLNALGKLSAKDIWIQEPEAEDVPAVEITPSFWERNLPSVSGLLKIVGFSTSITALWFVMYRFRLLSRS
As to the kind of experiment: Inhibition of bovine brain mitochondrial Monoamine oxidase A (MAO-A) compared to toloxatone. A digest of the protocol:
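Bovine brain mitochondria were isolated by the Basford method. To isolate MAO-A, fractions were preincubated 30 min at 38 °C with 1 μM L-deprenyl. Inhibitors in DMSO were preincubated 30 min, then kynuramine substrate was added, with 30 min further incubation. Product was read fluorimetrically and Ki values derived.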

Usually Ki stands for a dissociation constant, usually derived from enzyme kinetics or from competition with a known ligand. In turn, `O=C1O[C@@H](CO)CN1n1cccc1` came in with a Ki of 270 nM.
